# Screening results from PubChem BioAssay.
# Rows were chosen to be rich in hits. Some 1.8% of all compounds tested hit in one or more screens of this group.
# NPY Y1 blocker = antagonists of human neuropeptide Y receptor Y1; P25929; HEK293-CNG Y1 cells, membrane potential fluorescence; NPY at EC95, then isoproterenol; inhibition, % at 3.6 µM; hit rate 1% among 200,000; AID 1040;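 active = inhibition above the campaign mean inhibition of all tested compounds plus 3 SD, cut at about 20% in these data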
# Target sequence (P25929 whole entry, looked up): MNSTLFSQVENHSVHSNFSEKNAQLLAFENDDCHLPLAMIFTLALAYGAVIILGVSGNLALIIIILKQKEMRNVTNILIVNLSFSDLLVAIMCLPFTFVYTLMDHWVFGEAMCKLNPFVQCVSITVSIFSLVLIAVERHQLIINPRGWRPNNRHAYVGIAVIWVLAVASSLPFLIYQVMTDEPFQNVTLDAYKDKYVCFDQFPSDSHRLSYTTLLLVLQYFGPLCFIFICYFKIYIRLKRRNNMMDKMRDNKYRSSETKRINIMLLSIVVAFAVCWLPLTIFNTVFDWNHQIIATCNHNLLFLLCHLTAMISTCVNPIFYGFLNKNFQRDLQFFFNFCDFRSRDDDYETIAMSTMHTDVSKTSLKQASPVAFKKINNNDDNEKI
#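 material = HEK293 cells with Y1 receptor plus CNG channel | also added = NPY 25 nM then isoproterenol 1 µM plus Ro 20-1724 25 µM | schedule = dye 3 h, compound 60 min room temperature, stimulation 45 min | measured by = membrane potential fluorescence | benchmarks = high control isoproterenol alone, low control NPY with isoproterenol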
# NPY-Y2 PAM-ag = potentiators or agonists of human neuropeptide Y receptor Y2. P49146. cells expressing NPY-Y2, potentiator/agonist read-out. activation, % at 3.6 µM. hit rate 0.45% among 220,000. AID 1359; in the data active = activation above about 27%;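 note: cells stimulated with NPY near EC25 plus isoproterenol at EC100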
# NPY1 pot ag = potentiators or agonists of human neuropeptide Y receptor Y1. NPY-Y1 expressing cells, potentiator/agonist activation. activation, % at 3.6 µM. hit rate 0.37% among 220,000. AID 1304; in the data active = activation above about 33%, passing the limit was not always enough;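 note: cells stimulated with NPY at EC10 then isoproterenol at EC100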
# NPY Y2 blocker = blocks the human neuropeptide Y Y2 receptor | P49146 | NPY-Y2 expressing cells, antagonist mode | inhibition, % at 2.7 µM | hit rate 0.99% among 140,000 | AID 793
# NPY-Y1 ant conf = human NPY-Y1 antagonism, confirmation; shares compounds with NPY Y1 blocker; HEK293-CNG NPY-Y1, membrane potential fluorescence, cAMP; NPY challenge against isoproterenol-raised cAMP; inhibition, % at 3.6 µM; hit rate 21% among 1,200; AID 1254; in the data active = inhibition above about 20%
# NPY-Y2 antag ct = counter-screen for NPY-Y1 antagonists: human NPY-Y2 antagonism; shares compounds with NPY Y1 blocker; HEK293 NPY-Y2 CNG membrane potential fluorescence; cells given NPY, then isoproterenol; inhibition, % at 3.6 µM; hit rate 28% among 1,200; AID 1255
# Numbers stand for hits; - = inactive; . = not tested or not shown. Cut-off read from the data, not from the text of the source, unless noted: active = inhibition above about 17%; inactive = the rest.
SMILES,NPY Y1 blocker,NPY-Y2 PAM-ag,NPY1 pot ag,NPY Y2 blocker,NPY-Y1 ant conf,NPY-Y2 antag ct
COc1ccc(-n2c(CCC(=O)O)ccc2-c2ccccc2)cc1,27,-,-,.,-,-
COc1cc(C(=O)NCc2nnc(SCC(=O)N3CCc4ccccc43)o2)cc(OC)c1OC,-,-,-,-,.,.
COC(=O)c1c(NC(=O)CSc2nnnn2-c2ccccc2)sc2c1CCC(C(C)(C)C)C2 (configuration not stated),-,-,-,-,.,.
CN(C)CCOc1ccc(C(C)(C)c2ccccc2)cc1,-,-,-,.,.,.
CCc1cc(-c2[nH]ncc2-c2ccc3c(c2)OCO3)c(O)cc1O,20.5,-,-,-,21.1,-
Cc1ccc(CSc2ncnc3ccccc23)cc1,-,-,-,.,.,.
COC(=O)[C@@]1(Cc2ccc(OC)cc2)[C@H]2c3cc(C(=O)N(C)C)n(Cc4ccc(OC(F)(F)F)cc4)c3C[C@H]2CN1C(=O)c1ccccc1,35.1,-,-,-,-,-
CSCCC(NC(=O)c1ccco1)C(=O)OC(C)C(=O)NC(=O)NC1CCCCC1 (configuration not stated),25,-,-,-,-,-
COc1cc(C(=O)Nc2ccc3c(c2)C(=O)c2ccccc2C3=O)cc(OC)c1OC,-,-,-,-,.,.
COc1cccc(C2=NOC(C(=O)NCc3cccs3)C2)c1 (configuration not stated),30,-,-,-,-,-
Cc1ccccc1NC(=O)c1sc2nc3c(c(-c4ccco4)c2c1N)CCCC3,23.5,-,-,-,-,-
Cc1oc(-c2ccc(Cl)cc2)nc1CN1CCC(C(=O)N2CCN(Cc3ccccc3)CC2)CC1,25.3,-,-,-,20.9,28.7
CCOc1ccccc1NC(=O)C1C2C=CC(C2)C1C(=O)O (configuration not stated),-,-,-,-,.,.
O=S(=O)(c1ccc(Br)cc1)n1c(Cc2ccccc2)nc2ccccc21,20.8,-,-,-,-,-
CC[n+]1c(/C=C/N(C)c2ccccc2)oc2ccc(Cl)cc21,-,-,-,-,.,.
CCOC(=O)c1c(C)n(-c2ccc(C)cc2)c2ccc(OCC(O)CNCCCO)cc12 (configuration not stated),29,-,-,.,36,41
O=C(CSc1nnc(Cc2cccs2)n1CCc1ccccc1)N1CCCc2ccccc21,22,-,-,-,-,-
O=C(CN1CCN(c2ccccc2)CC1)Nc1cccc([N+](=O)[O-])c1,-,-,-,.,.,.
CN1CCc2c(n(CC(O)CNCc3ccccc3)c3ccccc23)C1=O (configuration not stated),22,-,-,.,-,-
Cc1oc(-c2ccccc2)nc1Cn1cccc1C1=NC(c2ccccc2)CO1 (configuration not stated),22,-,-,-,21,24
Cc1nn(-c2ccccc2)c(C)c1/C=N/n1cnnc1,-,-,-,.,.,.
Nc1c(C(=O)Nc2ccccc2)sc2nc3c(c(-c4ccco4)c12)CCCC3,-,-,-,-,.,.
Clc1ccc(-c2nc3ccccn3c2CN2CCOCC2)cc1,-,-,-,-,.,.
CCCCOc1cccc(OCCCC)c1C(=O)Nc1cc(C)on1,51,-,-,-,22,-
O=C(CSc1nnc(-c2cccs2)o1)Nc1cccc(S(=O)(=O)N2CCCCC2)c1,-,-,-,-,.,.
SMILES,NPY Y1 blocker,NPY-Y2 PAM-ag,NPY1 pot ag,NPY Y2 blocker,NPY-Y1 ant conf,NPY-Y2 antag ct
Cc1ccc(C)c(Cn2c(CO)nc3ccccc32)c1,20.6,-,-,-,-,-
COc1ccc(-c2nc3ccccn3c2CN2CCN(c3ccccc3F)CC2)cc1,30,-,-,.,27,21
COc1ccc2cc3cc(C(=O)NCCN4CCN(c5ccccc5F)CC4)oc3nc2c1,-,-,-,-,.,.
Cc1ccc2c(c1)N(CCC(=O)NCCCOC(C)C)C(=O)C(C)O2 (configuration not stated),-,-,-,-,.,.
Clc1ccc(CN(CC2CCCO2)C(c2cccs2)c2nnnn2C2CCCC2)cc1 (configuration not stated),40,-,-,-,-,-
Cc1cc(N/N=C/c2ccncc2)c([N+](=O)[O-])cc1[N+](=O)[O-],.,-,-,.,.,.
CCCCNC(=O)c1onc(CSc2cccc3ccccc23)c1C(=O)O,-,-,-,-,.,.
Cc1cc(NC(=O)CSc2nc3ccccc3c(=O)n2C2CCCC2)no1,33,-,-,-,-,-
Cc1ccc(CNC(=O)CCc2nc(-c3cccs3)no2)cc1,21.4,-,-,-,-,-
Cc1cc2nc(SCCOC(=O)Nc3ccccc3)nc(C)c2cc1C,22.6,-,-,-,-,-
O=C(C[n+]1cc(-c2ccccc2)n2c1CCCCC2)c1ccc(Cl)cc1,37,-,-,-,25,22
S=c1nc(SCc2ccccc2)[nH]c2ccccc12,-,-,-,.,.,.
O=C(c1ccc(C(F)(F)F)cc1)C1CCCN(Cc2cccn2-c2ncccn2)C1 (configuration not stated),23,-,-,.,-,18
Cc1ccc(S(=O)(=O)Cn2nnnc2CN2CCCC3(CCCCC3)C2)cc1,-,-,-,-,.,.
c1ccc(-c2ccccc2OCCCN2CCCCCC2)cc1,26.1,-,-,.,-,-
C1CCN(c2c3c(nc4nnnn24)CCCC3)CC1,-,-,-,-,.,.
CCCCN(CC)CCCNC(=O)c1cn(CC)c2ccc(S(=O)(=O)N3CCc4ccccc4C3)cc2c1=O,22,-,-,.,-,29
COc1ccc(CCn2c(=O)[nH]c3cc(C(=O)N4CCN(c5ccccn5)CC4)ccc3c2=O)cc1OC,-,-,-,.,.,.
COc1ccc(NC(=O)COC(=O)C2CCC(C(C)(C)C)CC2)c([N+](=O)[O-])c1 (configuration not stated),-,-,-,-,.,.
CC(C)(C)N(Cc1cc2ccccc2[nH]c1=O)C(=O)c1ccco1,-,-,-,.,.,.
O=C(O)CSC1=NC(=Nc2ccc(Cl)cc2)C2(CCCCC2)N1c1cccc(C(=O)O)c1,-,-,-,-,.,.
CCOC(=O)C1=C(c2ccccc2)O/C(=C(/C#N)C(F)(F)F)S1,31.8,-,-,-,-,42.4
CC(C)(C)c1ccc(Cn2c(=N)n(CC(O)c3ccco3)c3ccccc32)cc1 (configuration not stated),47.0,-,-,.,21.6,30.8
CCOC(=O)C1=C(N)n2c(s/c(=C\c3cccs3)c2=O)=C(C(=O)OCC)C1c1cccs1 (configuration not stated),-,-,-,-,.,.
Clc1ccc(-n2nnnc2-c2cnc(-c3ccncc3)nc2-c2cccs2)cc1,34,-,-,-,-,18
CC(C)N(CCNCC(O)COc1ccc(C(C)(C)c2ccccc2)cc1)C(C)C (configuration not stated),25,-,-,.,-,26
COc1ccccc1-c1cc2nc(C)cc(C)n2n1,.,-,-,.,.,.
CCCn1c(CCC(=O)O)nc2cc(S(=O)(=O)N(CC)CC)ccc21,.,-,-,.,.,.
Clc1nc(CN2CCOCC2)nc2sc3c(c12)CCC3,-,-,-,.,.,.
